Read-outs that look alike come from different tables or passages of the source. Peptide text beside a SMILES is read from it. * marks the point of attachment. Cbz = O=C(OCc1ccccc1)*

The test system of series [1] is HCT116 (colon cancer) cells. Nature of the series: CCK-8 antiproliferative assay, HCT116. The format is cell-based. The following applies: Homo sapiens, HCT-116, read-out: IC50 HCT116. For orientation: Tetrazolium dyes change colour on reduction, which living cells bring about.
The target of series [2] is MDM2‒P53 (Homo sapiens, UniProt Q00987). Nature of the series: fluorescence polarization. It is filed as binding. The following applies: for Ki: MDM2‒P53 Ki, FP binding assay, Table 1. On the technique in general: Polarisation of emitted light reports the rotation of a fluorescent probe.
Series [3] has as its system MCF-7 (breast cancer) cells. In words: CCK-8 antiproliferative assay, MCF-7. The following applies: Homo sapiens, MCF7, read-out: IC50 MCF-7. It is filed as cell-based.
The test system of series [4] is A549 (lung cancer) cells. In words: CCK-8 antiproliferative assay, A549. The following applies: Homo sapiens. The format is cell-based.
In series [5] the target is MDM2 (Homo sapiens, UniProt Q00987). In words: Western blotting of MDM2 degradation in A549 cells. It is filed as cell-based. To be noted: for MDM2 degradation (result in words): Western blotting, Fig. 2B.
The test system of series [6] is HepG2 (liver cancer) cells. Nature of the series: CCK-8 antiproliferative assay, HepG2. The format is cell-based. The following applies: Homo sapiens, HepG2, read-out: IC50 HepG2.
Series [7] has as its system P53. In words: Western blotting of P53 expression in A549 cells. It is filed as cell-based, human.
Series [8] deals with HCT116 (P53‒) cells. Nature of the series: CCK-8 assay, P53-deleted HCT116. The format is cell-based. To be noted: Homo sapiens, HCT-116, read-out: IC50 HCT116 (P53‒).
Series [9] relates to A549 cells. Nature of the series: apoptosis assay, flow cytometry with Annexin V/PI double staining. To be noted: for apoptosis: 5.0 μmol/L, 24 h treatment. The format is cell-based, human. Background: A flow cytometer gives signals particle by particle.
For series [10], the system named is HCT116 (P53+) cells. Nature of the series: CCK-8 assay, P53-wild HCT116. The format is cell-based. The following applies: Homo sapiens, HCT-116, read-out: IC50 HCT116 (P53+).
Series [11] deals with Caco-2 cells. It is filed as in vitro ADME.
Series [12] concerns A549 xenograft. In words: in vivo A549 xenograft assay. Set-up: species or system mouse. The following applies: A549 xenograft nude mice, intraperitoneal 20 mg/kg twice-daily, 21 days. The essentials:
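Female BALB/c nude mice (6–7 weeks, 18–20 g) received 5.0 × 10^6 A549 cells subcutaneously in the flank. At mean tumour volume 100 mm3 they were randomised, 5 per group. Intraperitoneal dosing ran twice daily for 21 days; vehicle was normal saline. Calipers measured tumours every three days: V = A×B²/2, TGI = (1 − Vtreat/Vcontrol) × 100. Analysis used mean ± SEM and one-way ANOVA.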

The mark [13] stands for this setting: A549, 72 h, read-out: IC50 A549.

What is called IC50 is the midpoint of a concentration-inhibition curve. As usually defined, the Ki is the dissociation constant of the complex between target and ligand, obtained from inhibition or displacement. A low value points to tighter binding. Take `CCOc1cc(C(C)(C)C)ccc1C1=N[C@@H](c2ccc(Cl)cc2)[C@@H](c2ccc(Cl)cc2)N1C(=O)N1CCN(C(=O)CCCCCC(=O)N2CCN(C(=O)N3C(c4ccc(C(C)(C)C)cc4OCC)=N[C@@H](c4ccc(Cl)cc4)[C@H]3c3ccc(Cl)cc3)CC2)CC1` (relative stereo) [Compound 10a, 1,7-Bis(4-(2-(4-(tert-butyl)-2-ethoxyphenyl)-cis-4,5-bis(4-chlorophenyl)-4,5-dihydro-1H-imidazole-1-carbonyl)piperazin-1-yl) heptane-1,7-dione]: the IC50 amounted to 2.5 ± 1 µM in series [1], 2.1 µM in series [3], 2.1 ± 0.1 µM in series [4] (setting [13]) and 1.5 ± 0.05 µM in series [6]. This molecule had a Ki in [2] of 0.65 ± 0.17 µM. In addition, the “MDM2 degradation (result in words)” value in series [5] is listed as “no degradation”.

On to `CCOc1cc(C(C)(C)C)ccc1C1=N[C@@H](c2ccc(Cl)cc2)[C@@H](c2ccc(Cl)cc2)N1C(=O)N1CCN(C(=O)CCCCCCCC(=O)N2CCN(C(=O)N3C(c4ccc(C(C)(C)C)cc4OCC)=N[C@@H](c4ccc(Cl)cc4)[C@H]3c3ccc(Cl)cc3)CC2)CC1` (relative stereo) [Compound 10b, 1,9-Bis(4-(2-(4-(tert-butyl)-2-ethoxyphenyl)-cis-4,5-bis(4-chlorophenyl)-4,5-dihydro-1H-imidazole-1-carbonyl)piperazin-1-yl) nonane-1,9-dione], for which the IC50 is 5.7 ± 1.3 µM in series [1], 6.3 ± 1.1 µM in [3], 6.3 ± 1.2 µM in [4] (setting [13]) and 3.8 µM in series [6]. Further, affinity in [2] was put at a Ki of 1.6 ± 0.96 µM.

`CCOc1cc(C(C)(C)C)ccc1C1=N[C@@H](c2ccc(Cl)cc2)[C@@H](c2ccc(Cl)cc2)N1C(=O)N1CCN(C(=O)COCCOCC(=O)N2CCN(C(=O)N3C(c4ccc(C(C)(C)C)cc4OCC)=N[C@@H](c4ccc(Cl)cc4)[C@H]3c3ccc(Cl)cc3)CC2)CC1` (relative stereo) [Compound 10e, 2,2′-(Ethane-1,2-diylbis(oxy)) bis(1-(4-(2-(4-(tert-butyl)-2-ethoxyphenyl)-cis-4,5-bis(4-chlorophenyl)-4,5-dihydro-1H-imidazole-1-carbonyl)piperazin-1-yl)ethan-1-one)]: the IC50 in series [1] was 3.9 ± 0.7 µM; in series [3] it was 7.4 ± 0.51 µM; in [4] (setting [13]), 6.6 ± 1 µM; in [6] it was 4.6 ± 0.8 µM. In [2], this molecule displayed a Ki of 1.5 ± 0.82 µM.

Consider `CCOc1cc(C(C)(C)C)ccc1C1=N[C@@H](c2ccc(Cl)cc2)[C@@H](c2ccc(Cl)cc2)N1C(=O)N1CCN(C(=O)COCCOCCOCC(=O)N2CCN(C(=O)N3C(c4ccc(C(C)(C)C)cc4OCC)=N[C@@H](c4ccc(Cl)cc4)[C@H]3c3ccc(Cl)cc3)CC2)CC1` (relative stereo) [Compound 10f, 2,2′-((Oxybis(ethane-2,1-diyl))bis(oxy))bis(1-(4-(2-(4-(tert-butyl)-2-ethoxyphenyl)-cis-4,5-bis(4-chlorophenyl)-4,5-dihydro-1H-imidazole-1-carbonyl)piperazin-1-yl)ethan-1-one)], for which the IC50 in series [1] was 1.3 ± 0.1 µM; in series [3], 4.7 ± 0.81 µM; in [4] (setting [13]), 1.3 µM; in [6], 1.2 ± 0.2 µM. This molecule gave a Ki in series [2] of 0.22 ± 0.07 µM. In addition, the “P53 protein expression (result in words)” value in series [7] is given as “increased the P53 protein expression”. The “MDM2 degradation (result in words)” value in series [5] was “dose-dependently induced MDM2 protein cleavage”.

`CCOc1cc(C(C)(C)C)ccc1C1=N[C@@H](c2ccc(Cl)cc2)[C@@H](c2ccc(Cl)cc2)N1C(=O)N1CCN(CC(=O)NCCOCCOCCOCCNC(=O)CN2CCN(C(=O)N3C(c4ccc(C(C)(C)C)cc4OCC)=N[C@@H](c4ccc(Cl)cc4)[C@H]3c3ccc(Cl)cc3)CC2=O)C(=O)C1` (relative stereo) [Compound 11a, N,N′-(((Oxybis(ethane-2,1-diyl))bis(oxy))bis(ethane-2,1-diyl))bis(2-(4-(2-(4-(tert-butyl)-2-ethoxyphenyl)-cis-4,5-bis(4-chlorophenyl)-4,5-dihydro-1H-imidazole-1-carbonyl)-2-oxopiperazin-1-yl)acetamide)]: the IC50 in series [8] was over 50 µM; in series [1] it was 1.9 ± 0.11 µM; in series [10], 1.9 ± 0.67 µM; in series [3] it was 2.9 ± 0.6 µM; in [4] (setting [13]) it was 1 ± 0.1 µM; in series [4] (A549, read-out: IC50 A549), 1.4 ± 0.31 µM. The half-inhibitory concentration (IC50) in [6] worked out at 3.3 ± 0.31 µM. For the same molecule, the “apoptosis in combination with MG132” value in series [9] (A549 cells, 5.0 μmol/L compound + MG132 0.2 μmol/L) was 15.81%. The molecule further gave an apoptosis in [9] (A549 cells) of 23.49%. The “fold more potent MDM2‒P53 competitive binding than positive control 1” value in series [2] (ratio of Ki vs compound 1) is about 1.5 fold. Further, the “cellular permeability (result in words)” value in series [11] is given as “low permeability”. Besides, the “P53 protein expression (result in words)” value in series [7] is “increased the P53 protein expression”. This molecule yielded an MDM2 degradation in [5] (2 μmol/L, 24 h) of over 95%. Moreover, the “MDM2 degradation rescue by proteasome inhibitor MG132 (result in words)” value in series [5] (Fig. 4F) was “MG132 blocked the MDM2 degradation”. Further, the “MDM2 degradation (result in words)” value in series [5] is given as “dose-dependently induced MDM2 protein cleavage”. Also, the “time at which depletion of MDM2 was observed” value in series [5] (time course degradation, Fig. 4D) is on record as at most 2 h.

Regarding `CCOc1cc(C(C)(C)C)ccc1C1=N[C@@H](c2ccc(Cl)cc2)[C@@H](c2ccc(Cl)cc2)N1C(=O)N1CCN(CC(=O)NCCOCCOCCNC(=O)CN2CCN(C(=O)N3C(c4ccc(C(C)(C)C)cc4OCC)=N[C@@H](c4ccc(Cl)cc4)[C@H]3c3ccc(Cl)cc3)CC2=O)C(=O)C1` (relative stereo) [Compound 11b, N,N′-((Ethane-1,2-diylbis(oxy))bis(ethane-2,1-diyl))bis(2-(4-(2-(4-(tert-butyl)-2-ethoxyphenyl)-cis-4,5-bis(4-chlorophenyl)-4,5-dihydro-1H-imidazole-1-carbonyl)-2-oxopiperazin-1-yl)acetamide)], the IC50 in [1] is 3.9 ± 1.6 µM; in [3] it was 4.9 ± 0.2 µM; in [4] (setting [13]) it was 6.6 ± 1 µM; in series [6], 7.3 ± 0.52 µM. In series [2], this molecule had a Ki of 1.8 ± 0.94 µM.

With `CCOc1cc(C(C)(C)C)ccc1C1=N[C@@H](c2ccc(Cl)cc2)[C@@H](c2ccc(Cl)cc2)N1C(=O)N1CCN(CC(=O)NCCOCCNC(=O)CN2CCN(C(=O)N3C(c4ccc(C(C)(C)C)cc4OCC)=N[C@@H](c4ccc(Cl)cc4)[C@H]3c3ccc(Cl)cc3)CC2=O)C(=O)C1` (relative stereo) [Compound 11c, N,N′-(Oxybis(ethane-2,1-diyl))bis(2-(4-(2-(4-(tert-butyl)-2-ethoxyphenyl)-cis-4,5-bis(4-chlorophenyl)-4,5-dihydro-1H-imidazole-1-carbonyl)-2-oxopiperazin-1-yl)acetamide)], the IC50 in series [1] was 7.4 ± 2.1 µM; in series [3], 14 ± 3.7 µM; in series [4] (setting [13]) it was 9.3 ± 1.7 µM; in series [6], 12 ± 3.7 µM. In series [2], affinity was put at a Ki of 12 ± 1.9 µM.

On to `COc1ccc(C2=N[C@@H](c3ccc(Cl)cc3)[C@@H](c3ccc(Cl)cc3)N2C(=O)N2CCNC(=O)C2)c(OC(C)C)c1` [Compound 1, Nutlin-3, reference compound], for which the IC50 is 19 ± 0.91 µM in [8]; 5 ± 0.9 µM in [1]; 9.7 ± 1 µM in [3]; 7.9 ± 1.3 µM in series [4] (setting [13]); 9.9 ± 1.3 µM in [4] (A549, read-out: IC50 A549); 8.9 ± 1 µM in series [6]. Further, the apoptosis in series [9] (A549 cells) stood at 10.94%. For the same molecule, in series [12], the “tumor growth inhibition (TGI)” value is listed as 47.8%. For the same molecule, the “MDM2 degradation (result in words)” value in series [5] was “did not induce the degradation of MDM2”.

Take `CC(C)C[C@@H](C=O)NC(=O)[C@H](CC(C)C)NC(=O)[C@H](CC(C)C)NC(=O)OCc1ccccc1` [MG132, reference compound] (Cbz-Leu-Leu-Leu-aldehyde): in [9] (0.2 μmol/L, incubation for 24 h), the “toxic effect on A549 cells (result in words)” value is “no toxic effect”.

The values above are taken from article PMC8245912 (Acta Pharmaceutica Sinica. B, 2020).
